# In ChEMBL document CHEMBL5346868 (Eur J Med Chem, 2023):
# How the values were obtained:
# Enterovirus A71 [1] = assay: Antiviral activity against human enterovirus 71 87-2008; assay type: functional, organism-based; conditions: Enterovirus A
# SARS-CoV-2 = assay: Antiviral activity against SARS-CoV-2 BetaCoV/Belgium/GHB-03021/2020 infected in african green monkey Vero cells assessed as decline in virus induced cytopathogenicity measured after 4 days by argon laser scanning microscopic analysis; assay type: functional, organism-based; conditions: Severe acute respiratory syndrome coronavirus 2, BetaCoV/Belgium/GHB-03021/2020, Vero, 96 h
# [2] = Cytotoxicity against african green monkey Vero E6 cells by MTS assay; assay type: toxicity, cell-based, Vero C1008; conditions: chlorocebus sabaeus
# Procedure, shortened: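 Cytotoxicity is measured on treated, uninfected Vero E6 cells in parallel with the antiviral assays, using a standard MTS assay. CC50 is the concentration causing a 50% adverse effect on host cells.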
# [3] = Cytotoxicity against human RD cells by MTS assay; assay type: toxicity, cell-based
# Procedure, shortened: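 Treated, uninfected RD or HeLa cells are run alongside the matching enterovirus CPE assays, with viability read by MTS. CC50 is the concentration giving a 50% adverse effect on host cells.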
# [4] = Selectivity index, ratio of CC50 for human RD cells to EC50 for antiviral activity against human Enterovirus 71; assay type: toxicity; conditions: read-out: Ratio CC50/EC50
# Procedure, shortened: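 SI is calculated as CC50 on uninfected RD cells divided by EC50 in the 3-day EV71 BrCr CPE-reduction MTS assay.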
# Enterovirus A71 [5] = assay: Antiviral activity against human Enterovirus 71 BrCr infected in human RD cells assessed as reduction of virus induced cytopathic effect incubated for 3 days by MTS assay; assay type: functional, organism-based; conditions: Enterovirus A, 72 h
# Procedure, shortened: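 Confluent RD cells (EMEM, 10% heat-inactivated FBS) are infected with ~100 CCID50 of EV71 BrCr and treated with a compound dilution series. After 3 days at 37 °C, 5% CO2, residual viability is measured by MTS. EC50 is the concentration giving 50% antiviral effect, from at least 2–3 independent experiments.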
# Enterovirus A71 [6] = assay: Antiviral activity against human enterovirus 71 BrCr infected in human RD cells measured by colorometric based MTS/PMS method; assay type: functional, organism-based; conditions: Enterovirus A
# Procedure, shortened: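 EV71 BrCr in confluent RD cells (MEM, 10% heat-inactivated FBS) infected with ~100 CCID50 and given a compound dilution series. Incubation was 3 days at 37 °C, 5% CO2, with residual viability read by MTS. EC50 is the concentration giving 50% antiviral effect. Toxicity was run in parallel on treated uninfected cells. Values are means of ≥2 independent experiments.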
# Zika virus = assay: Antiviral activity against ZIKV MR766 infected in african green monkey Vero E6 cells assessed as decline in virus induced cytopathogenicity measured after 5 days by MTS based microscopic analysis; assay type: functional, organism-based; conditions: MR766, Vero C1008, 120 h
# Procedure, shortened: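 Vero E6 cells (10^4/well) are seeded in MEM with 2% FCS and left to adhere overnight. Cells are then infected with ZIKV MR766 (passaged in C6/36 cells) and given 2-fold serial compound dilutions. After 5 days, CPE is scored by MTS and by microscopy of fixed, stained cells. EC50 is the 50% antiviral effect.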
# Enterovirus A71 [7] = assay: Antiviral activity against human enterovirus 71; assay type: functional, organism-based; conditions: Enterovirus A
SMILES,EC50 (Enterovirus A71 [1]) [nM],EC50 (SARS-CoV-2) [nM],CC50 [2] [nM],CC50 [3] [nM],selectivity ratio [4],EC50 (Enterovirus A71 [5]) [nM],EC50 (Enterovirus A71 [6]) [nM],EC50 (Zika virus) [nM],EC50 (Enterovirus A71 [7]) [nM]
CCC(CC)COC(=O)[C@H](C)N[P@](=O)(OC[C@H]1O[C@@](C#N)(c2ccc3c(N)ncnn23)[C@H](O)[C@@H]1O)Oc1ccccc1,991,58,> 10000,–,–,–,–,–,–
OC[C@H]1O[C@@H](n2cnc3c(NCc4cccc(C(F)(F)F)c4)ncnc32)[C@H](O)[C@@H]1O,–,> 100000,> 100000,> 100000,> 2770,36,68,> 100000,–
OC[C@H]1O[C@@H](n2cnc3c(NCc4ccccc4)ncnc32)[C@H](O)[C@@H]1O [N6-BENZYLADENOSINE],–,–,–,–,–,–,–,–,280
